Assay outcomes from PubChem BioAssay.
PLC-gamma1 inh – blocks human PLC-gamma1 enzyme activity. P19174. purified PLC-gamma1, fluorogenic substrate, fluorescence. inhibition, % at 12.2 µM. actives 0.84% (n = 370,000). AID 720700; in the data active means inhibition above about 9.5%
DDE Tn6 FP inh – DD(E)-Tn6 binding inhibition, primary FP screen; P02675; Fibrin DD(E) TRITC-Tn6 fluorescence polarization displacement; inhibition, % at 8.3 µM; actives 0.21% (n = 370,000); AID 720509;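 active means inhibition above a per-campaign cutoff: mean of compounds within control limits plus 3 SD, cut at about 15% in these data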;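 further: 0% = median of all compound wells on the plate and 100% = blocking peptide control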
NRP1-CendR mod – modulators of CendR peptide binding to human neuropilin-1 | O14786 | FAM-RPARPAR peptide binding to NRP-1, fluorescence polarization | inhibition, % at 25 µM | actives 0.85% (n = 360,000);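 active means inhibition or corrected inhibition above about 18%, plus a signal ratio from 0.5 to 1.5, limit read from the data, passing the limit was not always enough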
Tn7 DDE FP – inhibitors of Tn7 peptide binding to human fibrin DD(E); inhibition, % at 8.3 µM; FP displacement of FITC-Tn7 peptide from fibrin DD(E); 0% = median of compound wells per plate; actives 0.13% (n = 370,000); P02675;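 active means inhibition above the mean of compounds falling within the control limits plus 3 SD of them, cut at about 14% in these data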;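 further: 0% = plate median of compound wells and 100% = 10 µM Aha-Tn7 peptide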
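Also added: labelled Tn7 tracer, 0.1 µM; Assay system: human fibrin DD(E) protein; Amount: 2 µM fibrin DD(E); Schedule: 10 min compound pre-incubation, 3 h probe incubation at room temperature; Repeats: one replicate per compound; Read-out basis: percent inhibition; Measured by: fluorescence polarization of the labelled Tn7 tracer.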
proKLK7 act – proKLK7 (human) activation, primary screen | P49862 | purified proKLK7, EDANS-DABCYL substrate fluorescence; 100% is mature enzyme control, 0% vehicle | activation, % at 7 µM | actives 0.9% (n = 370,000);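 active means activation above the mean of all tested compounds plus 3 SD, computed per campaign excluding outliers beyond control limits, cut at about 13% in these data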
Target sequence (P49862 whole entry, looked up): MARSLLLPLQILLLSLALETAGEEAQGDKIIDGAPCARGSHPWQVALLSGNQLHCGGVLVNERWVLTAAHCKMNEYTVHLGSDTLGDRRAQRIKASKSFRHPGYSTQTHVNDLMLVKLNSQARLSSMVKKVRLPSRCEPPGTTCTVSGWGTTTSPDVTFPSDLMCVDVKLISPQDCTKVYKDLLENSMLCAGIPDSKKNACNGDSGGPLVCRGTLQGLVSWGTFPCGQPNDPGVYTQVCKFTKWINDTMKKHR
PLCb3 inh – inhibitors of human phospholipase C beta3. Q01970. Purified PLC-beta3, fluorogenic substrate, fluorescence. inhibition, % at 12.2 µM. actives 0.18% (n = 370,000); in the data active means inhibition above about 11%;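 further: 0% = median of compound wells on plate and 100% = full blocker control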
KLK7 act conf – confirmation of human kallikrein-7 zymogen activators; shares compounds with proKLK7 act; purified proKLK7, EDANS-DABCYL substrate fluorescence; scaled: vehicle 0, mature enzyme 100; activation, % at 7 µM; actives 68% (n = 3,200); AID 686949;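 active means activation, as change over the incubation, above the mean of all tested compounds plus 3 SD, cut at about 13% in these data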
EDANS-DABCYL int – optically interferes with EDANS-DABCYL signal, flagging KLK7 hits; AID 686952; EDANS-DABCYL substrate fluorescence interference, no enzyme, 4 h; solvent 0%, active enzyme control 100%; activation, % at 7 µM; actives 80% (n = 3,200); shares compounds with proKLK7 act;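 active means activation above the all-compound mean plus 3 SD, ignoring values outside control-based bounds, cut at about 4.8% in these data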;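 further: value is the 4 h activation minus the activation read at time zero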
EDANS interf – optically interferes with EDANS-DABCYL fluorescence, kallikrein-7 activator counter-screen. EDANS-DABCYL peptide fluorescence interference, no enzyme. actives 20% (n = 250). shares compounds with proKLK7 act. EC50, µM;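 active means compounds that raise the fluorescence signal in this interference counterscreen, with EC50 at or below 10 µM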;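 further: intact quenched peptide substrate alone read at 355 nm excitation and 520 nm emission; signal is fluorescence gain from T0 to T4 after four hours at room temperature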
Numbers without * were called inactive; i = inactive; . = no result given. Hits are enriched below; roughly 3% of the tested compounds scored in any of these assays.

SMILES	PLC-gamma1 inh	DDE Tn6 FP inh	NRP1-CendR mod	Tn7 DDE FP	proKLK7 act	PLCb3 inh	KLK7 act conf	EDANS-DABCYL int	others
COc1ccc(C2C3=C(CCCC3=O)Nc3nc(C(F)(F)F)nn32)c(OC)c1OC (stereo unspecified)	-3	4	-5	3	23*	-2	38*	36*
CC#CC(=O)N[C@H]1CC[C@@]23CCCN2C(=O)CCC[C@H]3[C@H]1C	-3	7	.	-1	.	1	.	.
O=C(OC12CCCN(C1)/C(=C/c1ccc(Cl)cc1)C2)c1ccccc1 (stereo unspecified)	4	-9	.	-11	0	4	.	.
COc1cc(N)c(Cl)cc1C(=O)N[C@H]1CCN(CCCOc2ccc(F)cc2)C[C@H]1OC	2	8	5	-1	0	-1	.	.
CC(=O)c1ccc(-n2c(-c3cc(-c4ccco4)[nH]n3)n[nH]c2=S)cc1	1	11	-14	4	0	0	.	.
COCCCN1C(=O)[C@H](CC(=O)NCCCCc2ccccc2)[C@]2(C(=O)OC)CCCCC=C12	4	-1	.	-1	0	3	.	.
O=C(COC(=O)/C=C/c1ccccc1[N+](=O)[O-])Nc1ccc(OCc2ccccc2)cc1	3	0	-3	-2	0	1	.	.
COc1ccc(-c2cc(-c3ccccc3)n3ncnc3n2)cc1	i	-6	17	-7	30*	i	25*	-24
O=C(NCCc1ccccc1F)c1[nH]c(C(F)(F)F)nc1-c1ccccc1	1	-2	4	-2	0	0	.	.
COC(=O)C1=C(C)N(C)C(=O)NC1c1cc2c(cc1[N+](=O)[O-])OCO2 (stereo unspecified)	-58	5	0	-5	4	-63	.	.
COc1ccc(C(=O)n2cnnc2N)cc1	-3	0	-11	-3	-1	3	.	.
N#Cc1cccc(NC(=O)OC2CC3CC2[C@H]2CCCCN2C3)c1 (stereo partly specified)	5	-7	.	7	0	3	.	.
CC(C)n1c(=NC(=O)c2ccco2)c(C#N)cc2c(=O)n3ccccc3cc21	-350	-5	-20	-2	45*	-478	22*	19*
CCOC(Cn1cc([N+](=O)[O-])c(=O)[nH]c1=O)OCC	4	6	4	0	-1	4	.	.
Cn1c(=O)c2cc(NC(=O)CCc3cccnc3)ccc2n1Cc1ccc(F)cc1	-242	-3	-5	1	13*	-287	7	14*
Cc1ccc(-c2nc3ccccn3c2Nc2ccccc2)o1	i	7	5	-2	28*	i	63*	68*
CS(=O)(=O)N1CCC(C(=O)NCCC2=CCCCC2)CC1	4	2	-4	-2	0	4	.	.
CC(C)(C)N1Cc2nnn(CC3CCCCC3)c2-c2ccccc2S1(=O)=O	1	3	.	-4	0	4	.	.
CCOC(=O)C[n+]1ccc2c([nH]c3ccccc32)c1C	i	-8	13	-6	36*	i	47*	72*
CCOC(=O)[C@]12CCCC=C1N(Cc1ccc(OC)cc1)C(=O)[C@@H]2CC(=O)NCc1cccc(C(F)(F)F)c1	-1	2	.	-1	0	3	.	.
O=S(=O)(Cc1ccc(Cl)cc1)NCC1CCCO1 (stereo unspecified)	1	-5	2	4	1	1	.	.
COc1ccc2cc(-c3nc4ccccc4n3C)c(=O)oc2c1	i	3	-15	-3	22*	i	39*	35*
CCC(c1nnnn1Cc1ccc(F)cc1)N(CCCO)Cc1cc2cc3c(cc2[nH]c1=O)OCO3 (stereo unspecified)	i	-6	7	3	26*	i	0	1
O=C1C=C(NCc2ccncc2)CC(c2ccccc2)C1 (stereo unspecified)	-18	2	-8	6	0	-21	.	.
CCC1CCCCN1Cc1c(O)ccc2c(=O)c(-c3ccccc3)coc12 (stereo unspecified)	i	1	2	-3	38*	i	55*	33*
SMILES	PLC-gamma1 inh	DDE Tn6 FP inh	NRP1-CendR mod	Tn7 DDE FP	proKLK7 act	PLCb3 inh	KLK7 act conf	EDANS-DABCYL int	others
O=C1CCC(CNc2ccccc2)N1c1ccccc1 (stereo unspecified)	5	-1	.	-8	.	3	.	.
COC(=O)c1cc2c(ccc3ccccc32)oc1=O	i	1	18	-9	65*	i	67*	74*
NC(=O)C(c1ccc(Cl)cc1)c1ncc(C(F)(F)F)cc1Cl (stereo unspecified)	-3	-8	11	3	0	0	.	.
Oc1ccc2ccccc2c1C=Nn1c(-c2n[nH]c3c2CCC3)n[nH]c1=S	-7	4	.	-2	0	-11	.	.
COc1ccc(OC)c(/C=N/NC(=O)CN2CCSCC2)c1	i	4	-2	-3	24*	i	56*	47*	EDANS interf=i
CC1=CC(c2ccccc2)n2nc(N3C(=O)CCC3=O)nc2N1 (stereo unspecified)	-370	5	-10	0	76*	-451	112*	142*
COc1ccc(-c2cc3ccc(O)cc3oc2=O)cc1OC	i	-9	2	-3	42*	i	71*	71*
Cc1cccc(N(C(=O)Cn2nnc3ccccc32)C(C(=O)NCc2ccco2)c2ccncc2)c1 (stereo unspecified)	-1	-1	0	2	0	-2	.	.
CCOCCCNC(=S)Nc1ccc2nc(N3CCCC3)cc(C)c2c1	-187	4	-4	-6	17*	-239	8	12*
COc1ccc(C)cc1NC(=O)COC(=O)C1COc2ccccc2O1 (stereo unspecified)	-2	1	2	-8	0	-1	.	.
CCOc1ccc(-c2cc(C(=O)NCCCN3CCN(CC)CC3)c3ccccc3n2)cc1	i	-2	-3	3	57*	i	-17	-20
COc1ccccc1NS(=O)(=O)c1cc(C(=O)NCC(c2ccco2)N(C)C)ccc1C (stereo unspecified)	-2	0	3	3	0	-6	.	.
